Source: PubChem (several laboratories)
An excerpt weighted towards active compounds, which were near 9.4% of everything screened.
Lmaj promast – Leishmania major promastigote growth inhibition, primary screen; 9% of 200,000 active; Leishmania major promastigotes, resazurin fluorescence viability; inhibition, % at 10 µM; in the data active = inhibition above about 50%;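 also: promastigotes grown with compound for 44 hours at 28 °C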
CSC inhib – cancer stem cell viability inhibitors, primary screen, luminescence; cancer stem cell-like cells viability; 1.1% of 300,000 active; AID 2717, 2010; inhibition, % at 7.5 µM; in the data active = inhibition above about 75%; tested in HMLE shEcad cells
T cruzi repl – inhibitors of intracellular T. cruzi growth, primary screen, luminescence, NIH3T3 host cells; T. cruzi beta-gal in NIH3T3, 90 h; inhibition, % (test concentration not listed); 1.4% of 300,000 active; AID 1885, 2009;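 active = mean inhibition across valid replicates above about 55%, limit read from the data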;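 also: signal also drops with host cell toxicity which is not excluded here; 0% = plate median of DMSO wells and 100% = zero luminescence signal; higher percent means less beta-gal luminescence so fewer parasites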
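System: Mouse NIH/3T3 fibroblasts infected with β-gal-expressing T. cruzi Tulahuen C4 | Quantity: NIH/3T3 cells, 5,000 per well | Reagent: 5000 reporter trypomastigotes per well | Dosing: Compound pinned at 50 nL/well, DMSO | Schedule: 3 h host attachment, then at least 90 h co-culture | Detection: GalScreen luminescence, 60 min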
Mdm2-MdmX inh – inhibitors of human Mdm2-MdmX association, primary screen, cell-based, luminescence, split luciferase, SaOS-2, uHTS; Protein Mdm4 (Homo sapiens) + E3 ubiquitin-protein ligase Mdm2 (Homo sapiens), …; SaOS-2 split-luciferase Mdm2/MdmX complementation; inhibition, % at 8 µM; 3% of 330,000 active;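 active = inhibition of at least 50% at 8 µM in the primary screen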
Target sequence (O15151 whole entry, looked up): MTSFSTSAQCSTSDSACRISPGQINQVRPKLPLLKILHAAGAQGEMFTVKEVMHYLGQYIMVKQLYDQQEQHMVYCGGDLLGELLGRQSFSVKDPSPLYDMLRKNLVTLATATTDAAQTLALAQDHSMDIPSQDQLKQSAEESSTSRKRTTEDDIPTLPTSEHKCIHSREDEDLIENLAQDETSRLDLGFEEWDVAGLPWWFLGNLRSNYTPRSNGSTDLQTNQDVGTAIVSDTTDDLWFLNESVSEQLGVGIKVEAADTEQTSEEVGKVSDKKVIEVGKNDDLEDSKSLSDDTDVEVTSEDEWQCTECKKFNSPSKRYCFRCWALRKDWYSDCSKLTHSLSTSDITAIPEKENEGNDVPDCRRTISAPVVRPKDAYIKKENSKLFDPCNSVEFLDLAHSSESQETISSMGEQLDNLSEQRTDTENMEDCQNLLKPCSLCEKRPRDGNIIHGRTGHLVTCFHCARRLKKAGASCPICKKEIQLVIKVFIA
Target sequence (Q00987 whole entry, looked up): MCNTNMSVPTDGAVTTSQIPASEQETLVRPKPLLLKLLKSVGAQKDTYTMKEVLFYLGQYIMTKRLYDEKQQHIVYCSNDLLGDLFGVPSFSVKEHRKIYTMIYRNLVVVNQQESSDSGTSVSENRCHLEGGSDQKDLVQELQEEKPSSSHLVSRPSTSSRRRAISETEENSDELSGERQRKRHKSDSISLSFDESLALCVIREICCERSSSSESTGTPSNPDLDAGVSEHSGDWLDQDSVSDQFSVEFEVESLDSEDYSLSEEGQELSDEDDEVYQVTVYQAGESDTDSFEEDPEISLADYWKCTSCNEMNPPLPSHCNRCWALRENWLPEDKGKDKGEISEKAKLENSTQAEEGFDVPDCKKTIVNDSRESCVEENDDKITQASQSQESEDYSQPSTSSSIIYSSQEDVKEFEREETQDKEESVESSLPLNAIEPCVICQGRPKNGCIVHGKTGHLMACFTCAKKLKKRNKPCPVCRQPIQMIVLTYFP
Beta cell apopt – inhibitors of cytokine-induced beta cell apoptosis, primary screen, luminescence. INS-1E cytokine-induced death, ATP luminescence, 48 h; percent of positive-control rescue, neutral wells zero. 0.8% of 300,000 active. protection from apoptosis, % (concentration not given with the values). AID 435005, 2010;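 active = Every replicate reaches about 75%, or at least half do and their mean reaches it too, limit read from the data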;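 also: 0% = cytokine-treated negative control wells and 100% = positive control rescue; higher means more ATP so stronger rescue from cytokine killing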
SKKanGAS inh – S. pyogenes SKKanGAS growth inhibitors in kanamycin, primary screen, streptokinase expression inhibitor project, SKKanGAS strain, BacTiter-Glo luminescence. 6 h. inhibition, % at 7.5 µM. 1.3% of 300,000 active. AID 1662, 2009;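 active = mean replicate score, as percent of positive control median, at least 50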;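 also: strain carries kanamycin resistance gene driven by streptokinase promoter and grows in 40 µg/ml kanamycin; loss of luminescence reflects streptokinase promoter inhibition or plain growth inhibition; 0% = median of DMSO wells and 100% = positive control at its reference dose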
An asterisk follows results filed as active; nt = no result shown.

SMILES	Lmaj promast	CSC inhib	T cruzi repl	Mdm2-MdmX inh	Beta cell apopt	SKKanGAS inh
Nc1ccc(N2CCN(Cc3ccccc3Cl)CC2)c(Cl)c1	45	79*	9	-24	1	10
CN1CCCN(C(=O)COc2ccc(F)cc2Cl)CC1	nt	8	3	5	nt	7
COCC(C)OC(=O)c1c(N)n(Cc2ccco2)c2nc3ccccc3nc12 (stereo unspecified)	95*	-4	-2	-26	nt	6
C[C@H](NC(=O)CCC(=O)N1C[C@H]2C[C@H](C1)c1cccc(=O)n1C2)c1ccccc1	nt	1	0	-16	nt	1
CCCCCn1c(=O)c(C(=O)Nc2ccccc2Cl)c(O)c2ccccc21	nt	18	-19	6	64	4
CCCCCn1c(N)c(C(=O)NCCN2CCOCC2)c2nc3ccccc3nc21	21	49	2	40	5	7
O=C(CNC(=O)OCc1ccccc1)NCC(=O)Nc1ccc(Br)cc1C(=O)c1ccccc1	70*	-12	14	-11	-1	-2
O=C(c1cccc2ccccc12)C1CCCN(Cc2ccon2)C1 (stereo unspecified)	nt	-8	3	5	-3	-6
COC(=O)C1=C(c2cccc(C#N)c2)C[C@@H]2CC[C@H]1N2C(=O)NC1Cc2ccccc2C1	nt	84*	nt	-2	2	nt
OC1/C(=C/c2ccc(F)cc2)N2CCC1CC2 (stereo unspecified)	-8	-14	3	20	1	0
CCN(CC)CCCNC(=O)c1c(O)c2ccccc2n(Cc2ccccc2)c1=O	100*	-8	15	27	2	2
COc1ccc(N2C(=O)NC(=O)/C(=C\c3ccc([N+](=O)[O-])s3)C2=O)cc1	97*	6	60*	12	1	7
CP(=O)(Nc1ccc(Cl)cc1)c1nc2c(s1)CCCC2 (stereo unspecified)	nt	5	3	2	1	8
CCc1cccc(CC)c1NC(=S)N1CC2CC(C1)c1cccc(=O)n1C2 (stereo unspecified)	22	-11	-15	12	nt	-2
CCn1cc(CN2CCCC(C(=O)c3cccc(OC)c3)C2)c(C)n1 (stereo unspecified)	78*	-11	58*	-14	-1	4
Cc1nn(Cc2ccccc2)c(C)c1C=C1C(=O)NC(=O)NC1=O	58*	nt	5	3	-9	1
CCOC(=O)C(O)(c1ccc(N(CC)C(=O)OC)cc1)C(F)(F)F (stereo unspecified)	98*	-15	-11	1	nt	nt
Cc1ccsc1C(=O)C1CCCN(Cc2cnc(N3CCCC3)s2)C1 (stereo unspecified)	-3	10	63*	24	0	8
CN1CCC(OC(=O)Cc2ccccc2)CC1	2	-3	33	4	3	3
C=CCn1c(O)c(C(CC)=Nc2ccc(N(CC)CC)cc2)c(=O)[nH]c1=O	26	18	4	18	-3	101*
O=C(c1ccc(C(F)(F)F)cc1)C1CCCN(Cc2ccncc2)C1 (stereo unspecified)	89*	22	41	14	32	-4
Cc1ccsc1C(=O)C1CCCN(Cc2c(C)nn(C(C)C)c2C)C1 (stereo unspecified)	11	nt	62*	-1	3	-1
C[C@H]1CC[C@@]2(C)[C@@H](CC[C@@H]3[C@@H]2CC[C@]2(C)[C@@H](O)CC[C@@H]32)C1	nt	6	9	24	-6	87*
Cc1ccc(-n2c(C)nc3cc(Cl)ccc3c2=O)nc1	nt	-13	-10	-5	-5	4
C1CC2OC2CC1C1CO1 (stereo unspecified)	nt	3	nt	0	1	nt
SMILES	Lmaj promast	CSC inhib	T cruzi repl	Mdm2-MdmX inh	Beta cell apopt	SKKanGAS inh
CCCc1cc(=O)oc2cc(OCC(=O)N3C[C@H]4C[C@@H](C3)c3cccc(=O)n3C4)ccc12	nt	-6	10	22	nt	2
CCOc1ccc(N2C(=O)NC(=O)/C(=C\c3cc(OC)c(OC)cc3[N+](=O)[O-])C2=O)cc1	56*	2	-11	-7	-2	-1
Cc1ccc(CN2CCCC(C(=O)c3sccc3C)C2)o1 (stereo unspecified)	15	-9	66*	-28	-3	13
Cc1ccc(S(=O)(=O)NP(=O)(Oc2ccccc2)Oc2ccccc2)cc1	-8	9	-14	12	-6	-6
COc1ccc(C(=O)C2CCCN(Cc3ccon3)C2)cc1OC (stereo unspecified)	12	-9	6	14	-11	1
O=C(c1cc(F)ccc1F)C1CCCN(CCCc2ccccc2)C1 (stereo unspecified)	82*	0	25	-7	-3	1
COc1ccc(C2SCC(=O)Nc3c2c(C)nn3-c2ccccc2)cc1 (stereo unspecified)	100*	17	-1	10	nt	-9
CC(C)N1CCN(c2ccc(O)cc2)CC1	56*	3	-18	nt	-1	0
Cc1[nH]c2c(Cl)cccc2c1CCN	56*	-2	-8	8	-4	3
O=C1/C(=C\c2cc3c(cc2Br)OCO3)N2CCC1CC2	63*	-5	2	-5	-4	-8
Cc1cc(C)c2c(c1)-c1cc(C)nn1C(c1cccnc1)N2 (stereo unspecified)	7	-12	2	19	-4	-1
CN1CCc2nc(SCc3ccccc3Br)c(C#N)cc2C1	65*	27	52	17	-1	17
O=C(Nc1nc(-c2ccccc2)c(-c2ccccc2)s1)c1ccc(S(=O)(=O)N(CCCl)CCCl)cc1	74*	10	56*	26	6	9
O=S(=O)(c1ccc(F)cc1)N1CCCCC1c1cccnc1 (stereo unspecified)	nt	-16	6	10	2	0
CCOC(=O)Cn1cc(C(=O)c2ccccc2F)c2ccccc21	1	-7	-4	23	-5	-1
O=C(c1ccc(N2CCCCC2)c([N+](=O)[O-])c1)N1CCC2(CC1)OCCO2	0	16	-6	15	-6	1
c1ccc(-c2ccc(-c3n(-c4ccccn4)c4ccccc4[n+]3-c3ccccn3)cc2)cc1	88*	nt	60*	nt	nt	7
COc1ccccc1OCC(=O)N1CCN(Cc2ccc3c(c2)OCO3)CC1	11	-8	4	7	4	14
COc1ccc(C(=O)c2nc3ccccc3n2C(C)C)cc1	51*	-5	-23	6	-9	-2
CC(=O)N1N=C2C3CCN(CC3)C2C1c1ccc(F)cc1 (stereo unspecified)	-12	-1	-16	10	-2	2
COc1ccccc1-n1c(-c2ccccc2Cl)nc2ccccc2c1=O	nt	-1	15	3	3	8
COc1ccc(CCNCC2CCCO2)cc1 (stereo unspecified)	nt	-9	-15	7	nt	-4
CN(C)[C@@H]1C(=O)C(C(N)=O)=C(O)[C@@]2(O)C(=O)C3=C(O)c4c(O)cccc4[C@@](C)(O)C3C[C@@H]12 (stereo partly specified)	nt	-5	-11	-7	-1	109*
COc1ccc(CCNCc2ccsc2)cc1OC	nt	-8	3	15	nt	1
